Reference: paper PMC3417419 (British Journal of Pharmacology, 2012)
Where two headings read alike, the source gives them in different places.

What was measured:
[1] = target: GluN1/GluN2A NMDA receptors (Rattus norvegicus, UniProt P35439+Q00959); assay: Two-electrode voltage-clamp; assay type: cell-based; settings: for mean dose ratio (r): two-point glycine curves
[2] = target: GluN1/GluN2B NMDA receptors (Rattus norvegicus, UniProt P35439+Q00960); assay: Two-electrode voltage-clamp; assay type: cell-based; settings: for antagonism of glutamate/glycine-evoked responses: TCN 213 10 µM
GluN1/GluN2B NMDA receptors (Rattus norvegicus, UniProt P35439+Q00960), sequence (Q00960 27-1482, other chains not shown): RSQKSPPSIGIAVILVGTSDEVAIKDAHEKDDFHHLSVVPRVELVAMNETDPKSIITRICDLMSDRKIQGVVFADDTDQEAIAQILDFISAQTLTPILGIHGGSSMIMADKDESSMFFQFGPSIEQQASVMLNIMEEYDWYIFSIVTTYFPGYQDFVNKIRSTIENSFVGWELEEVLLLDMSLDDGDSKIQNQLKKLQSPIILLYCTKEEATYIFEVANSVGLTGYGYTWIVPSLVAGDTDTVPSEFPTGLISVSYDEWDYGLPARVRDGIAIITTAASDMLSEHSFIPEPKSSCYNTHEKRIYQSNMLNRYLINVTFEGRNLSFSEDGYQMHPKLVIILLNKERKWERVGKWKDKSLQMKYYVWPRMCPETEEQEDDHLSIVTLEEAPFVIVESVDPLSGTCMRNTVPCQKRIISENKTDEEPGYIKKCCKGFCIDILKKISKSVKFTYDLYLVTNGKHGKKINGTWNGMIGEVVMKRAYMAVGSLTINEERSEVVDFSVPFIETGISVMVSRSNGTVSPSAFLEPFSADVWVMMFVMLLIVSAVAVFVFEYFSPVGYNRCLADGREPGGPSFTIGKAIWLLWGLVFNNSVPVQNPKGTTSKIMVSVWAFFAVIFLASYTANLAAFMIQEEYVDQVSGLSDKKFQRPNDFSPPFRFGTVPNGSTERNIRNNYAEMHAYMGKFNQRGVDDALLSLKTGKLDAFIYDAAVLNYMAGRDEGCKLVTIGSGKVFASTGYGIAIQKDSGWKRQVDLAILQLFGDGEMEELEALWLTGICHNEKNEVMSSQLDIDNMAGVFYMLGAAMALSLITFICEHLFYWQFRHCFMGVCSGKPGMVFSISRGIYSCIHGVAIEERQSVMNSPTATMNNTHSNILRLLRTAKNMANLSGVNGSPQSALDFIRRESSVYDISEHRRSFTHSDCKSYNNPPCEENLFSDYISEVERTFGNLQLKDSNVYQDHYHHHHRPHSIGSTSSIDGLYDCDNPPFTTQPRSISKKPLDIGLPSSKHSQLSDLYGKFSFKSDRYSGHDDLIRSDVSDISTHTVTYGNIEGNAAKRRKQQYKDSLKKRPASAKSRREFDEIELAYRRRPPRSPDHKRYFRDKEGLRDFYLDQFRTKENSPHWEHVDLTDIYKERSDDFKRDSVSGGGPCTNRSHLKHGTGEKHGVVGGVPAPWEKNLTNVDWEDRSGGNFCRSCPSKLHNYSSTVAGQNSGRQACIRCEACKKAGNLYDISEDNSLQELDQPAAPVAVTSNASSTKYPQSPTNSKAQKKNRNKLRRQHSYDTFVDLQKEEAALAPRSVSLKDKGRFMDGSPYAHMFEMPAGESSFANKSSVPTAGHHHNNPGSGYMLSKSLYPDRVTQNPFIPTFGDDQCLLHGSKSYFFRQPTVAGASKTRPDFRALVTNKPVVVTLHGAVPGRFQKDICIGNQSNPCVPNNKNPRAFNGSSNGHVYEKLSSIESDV

[3] = target: GluN1/GluN2A and GluN1/GluN2D NMDA receptors; settings: ref Chen et al., 2008; cited from earlier work
rat cortical neurones = assay: NMDA-induced excitotoxicity assay in cortical cultures; assay type: cell-based; settings: NMDA 40 µM + glycine […], 1 h, DIV 7–10, assessed at 24 h
How it was run: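 Cortical neurones from E21 Sprague–Dawley rat embryos, grown in Neurobasal-A with B27, 1% rat serum and glutamine; AraC added at DIV 4. Before the assay, cultures moved to glycine-free non-trophic medium (10% MEM in HEPES salt-glucose medium). […] After 24 h, DAPI-stained pyknotic nuclei counted as percentage of total nuclei.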

[4] = system: GluN2A- and GluN2B-containing NMDA receptors; settings: cited from earlier work
native NMDA receptors = assay: Whole-cell NMDA-evoked currents in cultured rat cortical neurones; assay type: cell-based; settings: for block of NMDA receptor-mediated currents, subset with greatest ifenprodil block: n= 7 cells
GluN1 subunit = settings: ref Bettini et al. (2010); cited from earlier work
[5] = system: GluN1/GluN2B NMDA receptors; settings: non-competitive antagonist, block 'at most'; no reference given; cited from earlier work
[6] = TCN 213 30 µM, NMDA 50 µM + glycine 3 µM

GluN1/GluN2A NMDA receptors, sequence (Q00959 23-1464, other chains not shown): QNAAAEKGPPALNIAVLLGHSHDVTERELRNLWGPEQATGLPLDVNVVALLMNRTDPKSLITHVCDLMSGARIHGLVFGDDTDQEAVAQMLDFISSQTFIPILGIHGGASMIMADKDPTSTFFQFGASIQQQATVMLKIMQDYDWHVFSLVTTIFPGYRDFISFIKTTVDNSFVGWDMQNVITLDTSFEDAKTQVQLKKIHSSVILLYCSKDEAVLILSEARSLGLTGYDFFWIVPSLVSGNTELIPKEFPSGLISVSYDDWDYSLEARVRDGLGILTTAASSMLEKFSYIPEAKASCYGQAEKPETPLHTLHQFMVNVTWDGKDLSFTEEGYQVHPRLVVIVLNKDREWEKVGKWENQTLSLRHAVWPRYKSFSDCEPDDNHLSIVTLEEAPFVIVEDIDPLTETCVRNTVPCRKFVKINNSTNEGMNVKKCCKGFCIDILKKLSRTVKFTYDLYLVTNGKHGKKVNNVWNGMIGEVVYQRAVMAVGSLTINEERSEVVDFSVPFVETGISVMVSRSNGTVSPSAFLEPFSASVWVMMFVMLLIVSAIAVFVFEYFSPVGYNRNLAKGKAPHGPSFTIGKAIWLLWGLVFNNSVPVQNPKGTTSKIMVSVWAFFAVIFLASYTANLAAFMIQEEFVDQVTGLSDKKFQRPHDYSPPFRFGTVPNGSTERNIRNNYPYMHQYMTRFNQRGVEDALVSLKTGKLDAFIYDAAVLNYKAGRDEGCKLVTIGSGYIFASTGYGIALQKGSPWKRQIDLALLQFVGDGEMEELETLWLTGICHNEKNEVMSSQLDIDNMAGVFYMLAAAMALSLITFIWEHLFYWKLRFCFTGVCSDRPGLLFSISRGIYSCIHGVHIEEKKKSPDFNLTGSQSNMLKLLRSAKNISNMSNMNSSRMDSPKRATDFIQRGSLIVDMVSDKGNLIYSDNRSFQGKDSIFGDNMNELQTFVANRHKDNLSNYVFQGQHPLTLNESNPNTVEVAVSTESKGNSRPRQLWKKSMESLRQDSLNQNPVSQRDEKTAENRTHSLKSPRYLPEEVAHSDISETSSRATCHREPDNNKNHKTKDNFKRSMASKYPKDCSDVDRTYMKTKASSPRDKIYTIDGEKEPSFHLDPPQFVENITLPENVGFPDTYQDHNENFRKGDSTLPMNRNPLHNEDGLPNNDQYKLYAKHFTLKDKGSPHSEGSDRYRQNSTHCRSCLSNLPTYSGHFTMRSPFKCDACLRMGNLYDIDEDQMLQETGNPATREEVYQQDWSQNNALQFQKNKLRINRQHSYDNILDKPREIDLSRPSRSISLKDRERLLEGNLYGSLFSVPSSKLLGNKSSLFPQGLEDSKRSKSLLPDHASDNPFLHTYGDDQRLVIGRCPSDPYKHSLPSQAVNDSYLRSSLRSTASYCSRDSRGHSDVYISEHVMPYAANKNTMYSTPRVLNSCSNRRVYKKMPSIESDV

SMILES: O=C(O)c1cc(=O)c2c(Cl)cc(Cl)cc2[nH]1 [5,7 DCKA, 5,7 dichlorokynurenic acid]
- IC50 ([1]; read-out: Antagonist IC50, [gly]= 0.1 EC50 ([…] glycine) + 100 µM glutamate): 130 ± 10 nM
- IC50 ([1]; read-out: Antagonist IC50, [gly]= 10 EC50 (15 µM glycine) + 100 µM glutamate): 4100 ± 300 nM
- IC50 ([1]; read-out: Antagonist IC50, [gly]= EC50 ([…] glycine) + 100 µM glutamate): 420 ± 30 nM
- IC50 ([2]; read-out: Antagonist IC50): 74 ± 10 nM
- IC50 ([2]; read-out: Antagonist IC50, [gly]= 10 EC50): 4100 ± 400 nM
- IC50 ([2]; read-out: Antagonist IC50, [gly]= EC50): 490 ± 10 nM
- KB values at GluN1/GluN2A versus GluN1/GluN2D (Schild analysis) [3]: indistinguishable
- NMDA-induced cell death (pyknotic nuclei) versus NMDA alone (rat cortical neurones; 5,7 DCKA 10 µM): reduced significantly

SMILES: [N-]=[N+]=Nc1ccc(CC(=O)NC2CC(C(=O)O)Nc3cc(Cl)cc(Cl)c32)cc1 (centres unmarked) [CGP-61594]
- potency at GluN1/GluN2B compared with GluN1/GluN2A NMDA receptors ([4]; more potent at GluN1/GluN2B, ref Honer et al., 1998): 10 fold

SMILES: O=C(Nc1ccccc1)N[C@@H]1C[C@@H](C(=O)O)Nc2cc(Cl)cc(Cl)c21 [L-689 560]
- selectivity for GluN2A- over GluN2B-containing NMDA receptors ([4]; ref Hess et al., 1996): 5 fold

SMILES: O=C(CSc1nnc(NCc2ccccc2)s1)NCC1CCCCC1 [TCN 213, N-(cyclohexylmethyl)-2-({5-[(phenylmethyl)amino]-1,3,4-thiadiazol-2-yl}thio)acetamide]
- mean dose ratio (r) ([1]; 10 µM TCN 213, glutamate 100 µM): 5.20 ± 0.79
- mean dose ratio (r) ([1]; 30 µM TCN 213, glutamate 100 µM): 17.22 ± 1.69
- Schild plot slope, 'free' fit ([1]; 95% confidence interval 0.94–1.31): 1.13
- IC50 ([1]; Antagonist IC50, [gly]= 0.1 EC50 ([…] glycine) + 100 µM glutamate): 550 ± 50 nM
- IC50 ([1]; Antagonist IC50, [gly]= 10 EC50 (15 µM glycine) + 100 µM glutamate): 40000 ± 3500 nM
- IC50 ([1]; Antagonist IC50, [gly]= EC50 ([…] glycine) + 100 µM glutamate): 3500 ± 50 nM
- block of glutamate/glycine-evoked current ([1]; TCN 213 10 µM, glutamate 100 µM, glycine 150 nM (0.1 × EC50)): Almost complete block
- block of glutamate/glycine-evoked current ([1]; TCN 213 10 µM, glutamate 100 µM, glycine 15 µM (10 × EC50)): substantially less block
- dependence of antagonism on glutamate concentration ([1]; TCN 213 10 µM, glycine 50 µM, glutamate 0.1, 1, 10 × EC50): not dependent on the glutamate concentration
- expected block of current for a purely GluN2A-containing population ([1]; TCN 213 10 µM, glycine […], read from Figure 2A): around 75%
- mean block of NMDA-evoked current [1, 6]: 78 ± 4%
- reduction in amplitude of current response, example trace ([1]; TCN 213 30 µM, NMDA 50 µM + glycine 3 µM, single oocyte): approximately 75%
- selectivity GluN1/GluN2A over GluN1/GluN2B ([1]; from IC50 values at glycine = EC50): around 100 fold
- surmountability of antagonism by increasing glycine ([1]; glutamate 100 µM, glycine 50 µM and above): surmountable
- concentration predicted to block fully the response ([1]; glycine 10 times EC50, extrapolation of Figure 2A): around 1 mM
- IC50 [2]: > 300000 nM
- antagonism of glutamate/glycine-evoked responses ([2]; 50 µM glycine, three glutamate concentrations): no antagonism
- antagonism of glutamate/glycine-evoked responses ([2]; glycine low (0.1 × EC50)): only modestly antagonized
- mean block of NMDA-evoked current [2, 6]: 2 ± 0.5%
- inhibition of currents ([2]; TCN 213 30 µM, glycine 1 and 10 times EC50): negligible inhibition
- average inhibition of NMDA receptor-mediated currents (native NMDA receptors; TCN 213 10 µM, DIV 7–10, NMDA 50 µM + glycine […], −70 mV): 2 ± 3%
- block of NMDA receptor-mediated currents, subset with greatest ifenprodil block (native NMDA receptors; TCN 213 10 µM, DIV 7–10): 4 ± 2%
- displacement of the GluN1 ligand MDL 105 519 (GluN1 subunit): failed to displace

SMILES: CC(C(O)c1ccc(O)cc1)N1CCC(Cc2ccccc2)CC1 (centres unmarked) [ifenprodil]
- reduction of NMDA + glycine evoked current, example cell (native NMDA receptors; ifenprodil 3 µM, 7 DIV pyramidal cell, NMDA 50 µM + glycine […]): around 75%
- average block of NMDA receptor-mediated currents (native NMDA receptors; ifenprodil 3 µM, DIV 7–10, NMDA 50 µM + glycine […], −70 mV): 72 ± 2%
- block of NMDA receptor-mediated currents, subset with greatest ifenprodil block (native NMDA receptors; ifenprodil 3 µM, DIV 7–10): 78 ± 1%
- maximal block of current [5]: 75–80%
- NMDA-induced cell death (pyknotic nuclei) versus NMDA alone (rat cortical neurones; ifenprodil 3 µM): reduced significantly
